# Measured values published in ChEMBL document CHEMBL1165943, “Design and synthesis of new anticancer pyrimidines with multiple-kinase inhibitory effect” (Bioorg Med Chem, 2010).
# Several values for one entry are separate records, joined by “and”; a condition that tells them apart may be missing. Equal entries are not always repeated.
# Assays:
# OVCAR-5 = assay: Cytotoxicity against human OVCAR5 cells assessed as cell growth at 100 nM after 48 hrs by sulforhodamine B assay; assay type: functional; settings: OVCAR-5, 48 h, read-out: Activity
# 786-0 [1] = assay: Cytotoxicity against human 786-0 cells assessed as cell growth at 10 uM after 48 hrs by sulforhodamine B assay; assay type: functional; settings: 786-0, 48 h, read-out: Activity
# Summary of the method: (§1)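 Cells grown in RPMI 1640 with 5% FBS and 2 mM L-glutamine, seeded at 5,000–40,000 cells/well by doubling time. Time-zero plates TCA-fixed after 24 h. Five concentrations (10-fold or half-log dilutions from DMSO stock) added; 48 h at 37 °C, 5% CO2. Cold TCA fixation (final 10%, 60 min, 4 °C), 0.4% SRB stain, dye solubilized in 10 mM trizma base, A515.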
# SNB-75 = assay: Growth inhibition of human SNB75 cells after 48 hrs by sulforhodamine B assay; assay type: functional, cell-based; settings: for CC50: read-out: LC50 (the source's name)
# Summary of the method: (§2)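 Cells grown in RPMI 1640 with 5% FBS and 2 mM L-glutamine, seeded at 5,000–40,000 cells/well according to doubling time. After 24 h, time-zero plates are TCA-fixed. Five concentrations (10-fold or ½log dilutions, DMSO stocks) are applied for 48 h at 37 °C, 5% CO₂. Cells are TCA-fixed, SRB-stained and read at 515 nm. IC₅₀ is taken from [(Ti−Tz)/(C−Tz)]×100 = 50.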
# A498 = assay: Cytotoxicity against human A498 cells assessed as cell growth at 0.01 uM after 48 hrs by sulforhodamine B assay; assay type: functional; settings: A498, 48 h, read-out: Activity; summary of the method: as §1
# SK-MEL-5 [2] = assay: Growth inhibition of human SK-MEL-5 cells after 48 hrs by sulforhodamine B assay; assay type: functional, cell-based; settings: for CC50: read-out: LC50 (the source's name); summary of the method: as §2
# SNB-19 = assay: Cytotoxicity against human SNB19 cells assessed as cell growth at 0.001 uM after 48 hrs by sulforhodamine B assay; assay type: functional; settings: SNB-19, 48 h, read-out: Activity
# COLO 205 = assay: Cytotoxicity against human COLO205 cells assessed as cell growth at 100 nM after 48 hrs by sulforhodamine B assay; assay type: functional; settings: COLO 205, 48 h, read-out: Activity; summary of the method: as §1
# SF-539 [3] = assay: Cytotoxicity against human SF539 cells assessed as cell growth at 1 uM after 48 hrs by sulforhodamine B assay; assay type: functional; settings: SF-539, 48 h, read-out: Activity
# 786-0 [4] = assay: Cytotoxicity against human 786-0 cells assessed as cell growth at 1 uM after 48 hrs by sulforhodamine B assay; assay type: functional; settings: 786-0, 48 h, read-out: Activity; summary of the method: as §1
# KM12 = assay: Cytotoxicity against human KM12 cells assessed as cell growth at 10 uM after 48 hrs by sulforhodamine B assay; assay type: functional; settings: KM12, 48 h, read-out: Activity
# MOLT-4 = assay: Cytotoxicity against human MOLT4 cells assessed as cell growth at 10 uM after 48 hrs by sulforhodamine B assay; assay type: functional; settings: MOLT-4, 48 h, read-out: Activity
# LOX IMVI [5] = assay: Cytotoxicity against human LOXIMVI cells assessed as cell growth at 0.01 uM after 48 hrs by sulforhodamine B assay; assay type: functional; settings: read-out: Activity
# LOX IMVI [6] = assay: Cytotoxicity against human LOXIMVI cells assessed as cell growth at 100 nM after 48 hrs by sulforhodamine B assay; assay type: functional; settings: read-out: Activity
# SF-539 [7] = assay: Growth inhibition of human SF539 cells after 48 hrs by sulforhodamine B assay; assay type: functional, cell-based; settings: for CC50: read-out: LC50 (the source's name); summary of the method: as §2
# TK-10 = assay: Cytotoxicity against human TK10 cells assessed as cell growth at 100 nM after 48 hrs by sulforhodamine B assay; assay type: functional; settings: TK-10, 48 h, read-out: Activity
# [8] = Cytotoxicity against human Hs 578T cells assessed as cell growth at 1 uM after 48 hrs by sulforhodamine B assay; assay type: functional; settings: read-out: Activity
# OVCAR-8 [9] = assay: Cytotoxicity against human OVCAR8 cells assessed as cell growth at 0.01 uM after 48 hrs by sulforhodamine B assay; assay type: functional; settings: OVCAR-8, 48 h, read-out: Activity
# NCI-H23 = assay: Cytotoxicity against human NCI-H23 cells assessed as cell growth at 10 uM after 48 hrs by sulforhodamine B assay; assay type: functional; settings: NCI-H23, 48 h, read-out: Activity
# SF-295 = assay: Cytotoxicity against human SF295 cells assessed as cell growth at 0.01 uM after 48 hrs by sulforhodamine B assay; assay type: functional; settings: SF-295, 48 h, read-out: Activity
# HCT-15 [10] = assay: Cytotoxicity against human HCT15 cells assessed as cell growth at 0.01 uM after 48 hrs by sulforhodamine B assay; assay type: functional; settings: HCT-15, 48 h, read-out: Activity
# HCT-116 = assay: Cytotoxicity against human HCT116 cells assessed as cell growth at 0.001 uM after 48 hrs by sulforhodamine B assay; assay type: functional; settings: HCT-116, 48 h, read-out: Activity
# MDA-MB-231 = assay: Cytotoxicity against human MDA-MB-231 cells assessed as cell growth at 1 uM after 48 hrs by sulforhodamine B assay; assay type: functional; settings: MDA-MB-231, 48 h, read-out: Activity
# SN12C [11] = assay: Cytotoxicity against human SN12C cells assessed as cell growth at 1 uM after 48 hrs by sulforhodamine B assay; assay type: functional; settings: read-out: Activity
# HCT-15 [12] = assay: Cytotoxicity against human HCT15 cells assessed as cell growth at 10 uM after 48 hrs by sulforhodamine B assay; assay type: functional; settings: HCT-15, 48 h, read-out: Activity
# UO-31 = assay: Cytotoxicity against human UO31 cells assessed as cell growth at 0.01 uM after 48 hrs by sulforhodamine B assay; assay type: functional; settings: UO-31, 48 h, read-out: Activity
# IGROV-1 = assay: Cytotoxicity against human IGROV1 cells assessed as cell growth at 0.01 uM after 48 hrs by sulforhodamine B assay; assay type: functional; settings: IGROV-1, 48 h, read-out: Activity
# HCT-15 [13] = assay: Cytotoxicity against human HCT15 cells assessed as cell growth at 100 nM after 48 hrs by sulforhodamine B assay; assay type: functional; settings: HCT-15, 48 h, read-out: Activity
# [14] = Cytotoxicity against human Hs 578T cells assessed as cell growth at 0.001 uM after 48 hrs by sulforhodamine B assay; assay type: functional; settings: read-out: Activity
# MDA-MB-435 = assay: Cytotoxicity against human MDA-MB-435 cells assessed as cell growth at 1 uM after 48 hrs by sulforhodamine B assay; assay type: functional; settings: MDA-MB-435, 48 h, read-out: Activity
# SN12C [15] = assay: Cytotoxicity against human SN12C cells assessed as cell growth at 0.001 uM after 48 hrs by sulforhodamine B assay; assay type: functional; settings: read-out: Activity
# UACC-62 = assay: Cytotoxicity against human UACC62 cells assessed as cell growth at 1 uM after 48 hrs by sulforhodamine B assay; assay type: functional; settings: UACC-62, 48 h, read-out: Activity
# SK-MEL-5 [16] = assay: Cytotoxicity against human SK-MEL-5 cells assessed as cell growth at 10 uM after 48 hrs by sulforhodamine B assay; assay type: functional; settings: SK-MEL-5, 48 h, read-out: Activity
# OVCAR-8 [17] = assay: Cytotoxicity against human OVCAR8 cells assessed as cell growth at 100 nM after 48 hrs by sulforhodamine B assay; assay type: functional; settings: OVCAR-8, 48 h, read-out: Activity
structure (smiles),measurement,setting,value
CC(=O)c1ccccc1-c1ccc(-c2ccnc(NC(=O)Nc3cc(N4CCOCC4)cc(C(F)(F)F)c3)n2)cn1,growth at 0.1 µM,OVCAR-5,91%
same,growth at 10 µM,786-0 [1],10%
same,TGI,SNB-75,100 µM and 27.5 µM
same,GI50,"SNB-75; Homo sapiens, SNB-75, 48 h",38.7 µM
same,IC50,"SNB-75; Homo sapiens, SNB-75, 48 h",5.35 µM
same,CC50,"SNB-75; Homo sapiens, SNB-75, 48 h",> 100 µM
same,growth at 0.01 µM,A498,83%
same,TGI,"SK-MEL-5 [2]; Homo sapiens, SK-MEL-5, 48 h",> 100 µM
same,CC50,"SK-MEL-5 [2]; Homo sapiens, SK-MEL-5, 48 h",> 100 µM
same,IC50,SK-MEL-5 [2]; sk-mel-5,Not Active
same,growth at 0.001 µM,SNB-19,98%
same,growth at 0.1 µM,COLO 205,107%
same,growth at 1 µM,SF-539 [3],45%
same,growth at 1 µM,786-0 [4],55%
same,growth at 10 µM,KM12,82%
same,growth at 10 µM,MOLT-4,101%
same,growth at 0.01 µM,LOX IMVI [5],106%
same,growth at 0.1 µM,LOX IMVI [6],90%
same,TGI,"SF-539 [7]; Homo sapiens, SF-539, 48 h",> 100 µM
same,CC50,"SF-539 [7]; Homo sapiens, SF-539, 48 h",> 100 µM
same,IC50,SF-539 [7]; sf-539,Not Active
same,growth at 0.1 µM,TK-10,100%
same,growth at 1 µM,[8],22%
same,growth at 0.01 µM,OVCAR-8 [9],93%
same,growth at 10 µM,NCI-H23,60%
same,growth at 0.01 µM,SF-295,90%
same,growth at 0.01 µM,HCT-15 [10],98%
same,growth at 0.001 µM,HCT-116,95%
same,growth at 1 µM,MDA-MB-231,35%
same,growth at 1 µM,SN12C [11],64%
same,growth at 10 µM,HCT-15 [12],87%
same,growth at 0.01 µM,UO-31,91%
same,growth at 0.01 µM,IGROV-1,96%
same,growth at 0.1 µM,HCT-15 [13],92%
same,growth at 0.001 µM,[14],107%
same,growth at 1 µM,MDA-MB-435,71%
same,growth at 0.001 µM,SN12C [15],93%
same,growth at 1 µM,UACC-62,73%
same,growth at 10 µM,SK-MEL-5 [16],68%
same,growth at 0.1 µM,OVCAR-8 [17],66%
CC(=O)Nc1cccc(-c2ccc(-c3ccnc(NC(=O)Nc4cc(C(F)(F)F)cc(C(F)(F)F)c4)n3)cn2)c1.Cl,growth at 0.1 µM,OVCAR-5,97%
same,growth at 10 µM,786-0 [1],100%
same,GI50,"SNB-75; Homo sapiens, SNB-75, 48 h",10.9 µM
same,IC50,"SNB-75; Homo sapiens, SNB-75, 48 h",10.9 µM
same,TGI,"SNB-75; Homo sapiens, SNB-75, 48 h",30.5 µM
same,CC50,"SNB-75; Homo sapiens, SNB-75, 48 h",85.8 µM
same,growth at 0.01 µM,A498,92%
same,GI50,"SK-MEL-5 [2]; Homo sapiens, SK-MEL-5, 48 h",1.35 µM
same,TGI,"SK-MEL-5 [2]; Homo sapiens, SK-MEL-5, 48 h",2.64 µM
same,IC50,"SK-MEL-5 [2]; Homo sapiens, SK-MEL-5, 48 h, read-out: IC50",1.35 µM
same,CC50,"SK-MEL-5 [2]; Homo sapiens, SK-MEL-5, 48 h",5.13 µM
same,growth at 0.001 µM,SNB-19,95%
same,growth at 0.1 µM,COLO 205,96%
same,growth at 1 µM,SF-539 [3],37%
same,growth at 1 µM,786-0 [4],25%
same,growth at 10 µM,KM12,100%
same,growth at 10 µM,MOLT-4,11%
same,growth at 0.01 µM,LOX IMVI [5],86%
same,growth at 0.1 µM,LOX IMVI [6],81%
same,GI50,"SF-539 [7]; Homo sapiens, SF-539, 48 h",5.48 µM
same,TGI,"SF-539 [7]; Homo sapiens, SF-539, 48 h",18.9 µM
same,IC50,"SF-539 [7]; Homo sapiens, SF-539, 48 h, read-out: IC50",5.48 µM
same,CC50,"SF-539 [7]; Homo sapiens, SF-539, 48 h",44.3 µM
same,growth at 0.1 µM,TK-10,105%
same,growth at 1 µM,[8],43%
same,growth at 0.01 µM,OVCAR-8 [9],96%
same,growth at 10 µM,NCI-H23,-69%
same,growth at 0.01 µM,SF-295,94%
same,growth at 0.01 µM,HCT-15 [10],91%
same,growth at 0.001 µM,HCT-116,92%
same,growth at 1 µM,MDA-MB-231,30%
same,growth at 1 µM,SN12C [11],49%
same,growth at 10 µM,HCT-15 [12],-86%
same,growth at 0.01 µM,UO-31,87%
same,growth at 0.01 µM,IGROV-1,95%
same,growth at 0.1 µM,HCT-15 [13],90%
same,growth at 0.001 µM,[14],90%
same,growth at 1 µM,MDA-MB-435,-18%
same,growth at 0.001 µM,SN12C [15],94%
same,growth at 1 µM,UACC-62,12%
same,growth at 10 µM,SK-MEL-5 [16],100%
same,growth at 0.1 µM,OVCAR-8 [17],85%
